hIAP activ = increases human intestinal alkaline phosphatase activity | purified human IAP, CDP-Star luminescence, 30 min; stronger effect = higher value; 1 = vehicle-only enzyme, 0 = enzyme-free background | P09923 | 330,000 tested, 0.16% active | AID 2524 | activation factor at 10 µM;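 active = activation factor of the enzyme at least 2-fold when tested at 20 µM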
Target sequence (P09923 whole entry, looked up): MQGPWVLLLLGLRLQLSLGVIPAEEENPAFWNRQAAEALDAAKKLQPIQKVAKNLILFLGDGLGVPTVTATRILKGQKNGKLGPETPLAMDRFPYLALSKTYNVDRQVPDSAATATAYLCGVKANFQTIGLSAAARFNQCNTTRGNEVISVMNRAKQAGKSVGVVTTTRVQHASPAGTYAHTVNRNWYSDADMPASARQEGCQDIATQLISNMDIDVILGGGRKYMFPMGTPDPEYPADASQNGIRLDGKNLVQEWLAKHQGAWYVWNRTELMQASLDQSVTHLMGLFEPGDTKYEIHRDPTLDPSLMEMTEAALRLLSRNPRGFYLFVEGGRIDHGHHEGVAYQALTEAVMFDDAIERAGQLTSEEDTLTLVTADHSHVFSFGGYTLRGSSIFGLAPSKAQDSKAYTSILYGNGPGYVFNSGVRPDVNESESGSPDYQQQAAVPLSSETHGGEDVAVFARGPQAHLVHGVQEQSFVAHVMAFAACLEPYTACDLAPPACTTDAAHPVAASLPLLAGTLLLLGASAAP
mIAP block = blocks mouse intestinal alkaline phosphatase; purified mouse IAP, CDP-Star luminescence, 30 min; inhibition, % at 10 µM; 330,000 tested, 0.2% active; AID 2806;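 active = inhibition of at least 40% at 10 µM in the primary screen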;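 also: plate controls were DMSO with enzyme for no effect and no enzyme wells for full effect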
hIAP block = blocks human intestinal alkaline phosphatase; purified IAP, CDP-Star luminescence, 30 min; P09923; AID 2544; 330,000 tested, 0.12% active; inhibition, % at 10 µM;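 active = inhibition reaching a set limit with compound at 10 µM in the primary screen, cut at about 35% in these data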;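 also: plate controls were DMSO wells with enzyme for no effect and no-enzyme buffer wells for full effect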
mIAP act = mouse IAP activation; muIAP, CDP-Star luminescence, 30 min; stronger effect = higher value; 1 = vehicle-only enzyme signal, 0 = enzyme-free wells; activation factor at 10 µM; 330,000 tested, 0.24% active; AID 2805;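 active = activation factor of at least 2 at 20 µM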
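Assay system: mouse IAP enzyme / Compound: DMSO-dissolved test compounds / Timing: 30 min, room temperature / Measured by: luminescence from enzymatic CDP-Star hydrolysis / Control set: DMSO-only wells, enzyme-free buffer wells as negative control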
bIAP inh = blocks bovine intestinal alkaline phosphatase activity. inhibition, % at 20 µM. purified bovine IAP, CDP-star luminescence, 30 min. 190,000 tested, under 10 active;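 active = over 50% inhibition of intestinal alkaline phosphatase at 20 µM in the single-dose screen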
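Assay system: bovine IAP enzyme; medium: DEA buffer 100 mM, pH 9.8, with MgCl2 1.0 mM, ZnCl2 0.02 mM; doses: 20 µM single dose; incubation: enzyme reaction for 30 min at room temperature; detection: CDP-star luminescence signal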
bIAP act = increases bovine intestinal alkaline phosphatase activity. 200,000 tested, 0.17% active. purified bovine IAP, CDP-star luminescence, 30 min; stronger effect = higher value; fold of DMSO-control signal, blank-subtracted. activation factor at 20 µM. AID 1016;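 active = activation factor of 2 or more at 20 µM, a signal rise over negative controls twice the positive control's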
hIAP act conf = human IAP activation confirmation. activation (%Activity, negative = activation), % at 8.3 µM. purified IAP, CDP-Star luminescence, 30 min; stronger effect = lower value. shares compounds with hIAP activ. 880 tested, 10% active;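 active = at least twofold enzyme activation in any of six single-dose repeats, which the averaged readout prints as negative percent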
* = called active by the depositor; . = not tested or not shown. Sampled rows, rich in hits. Any-hit rate of the full collection: about 0.77%.

SMILES	hIAP activ	mIAP block	hIAP block	mIAP act	bIAP inh	bIAP act	hIAP act conf
CC(=O)Nc1ccc(S(=O)(=O)Nc2nc3ccccc3nc2Nc2cccc(O)c2)cc1	1.1	9	-12	0.91	.	.	.
Cc1nc2c3ccccc3nc(NNC(=O)CCC(=O)NCCC(C)C)n2n1	2.1*	14	-111	0.86	-10	1.1	-64*
CN1CCN(c2cc(N3CCN(C(=O)c4ccco4)CC3)c3c4c(onc24)-c2ccccc2C3=O)CC1	0.57	17	42*	0.83	.	.	3
Cc1cc(Cl)c(C)c(S(=O)(=O)N2CCN(CC(=O)N3CCOCC3)CC2)c1Cl	1.1	-9	-10	1.1	.	.	.
CCSc1nnc(NC(=O)c2ccc3ccccc3n2)s1	2.1*	15	-113	0.85	1	1	-7
Cc1ccc(-c2cc(C(=O)N3CCc4ccccc4C3)[nH]n2)cc1C	2.5*	-44	-149	1.4	.	.	6
CCc1cccc(CC)c1NC(=O)CN(CC(=O)O)CC(=O)O	2.1*	-5	-110	1.1	.	.	-5
CCOC(=O)c1sc(NC(=O)Nc2ccccc2Cl)cc1C	0.97	-221	3	3.2*	4	1	.
CC(Oc1ccc(F)cc1F)C(=O)NNC(=S)NCC1CCCO1 (stereo not drawn)	2.2*	-3	-123	1	.	.	1
Cc1cc(C)cc(OCC(=O)Nc2ccccc2N2CCCCC2)c1	0.97	8	3	0.92	0	1	.
CS(=O)(=O)c1ccc(Cl)c(NC(=O)Cc2ccsc2)c1	0.64	-2	36*	1	.	.	5
CCn1c(C)nc2cc(C(=O)NNC(=S)Nc3ccc(Cl)cc3Cl)ccc21	2.1*	-14	-114	1.1	7	0.9	-44
Cn1ccnc1SCc1ccc(Cl)cc1Cl	2.2*	-8	-119	1.1	.	.	19
COC(=O)Nc1ccc(S(=O)(=O)Nc2ccc(C)cc2)cc1	.	.	.	.	6	0.9	.
Cc1ccc2nc(CCc3nc4ccc(C)cc4[nH]3)[nH]c2c1	2.3*	-6	-133	1.1	.	.	-5
COc1ccc(-c2nc(NC(=O)c3n[nH]c(=O)c4ccccc34)sc2C)cc1	2.1*	4	-115	0.96	-23	1.2	-33
COc1ccccc1CNC(=O)Cn1nc(C)c([N+](=O)[O-])c1C	0.63	4	37*	0.96	.	.	-59
CCOc1ccc(S(=O)(=O)NC2CC2)cc1	1.2	1	-25	0.99	.	.	.
COc1ccc(CNS(=O)(=O)c2cccc(S(=O)(=O)N3CCOCC3)c2)cc1	0.65	0	36*	1	10	0.9	-40
O=C(NCCCc1ccccc1)C1CC1	1.1	-7	-13	1.1	.	.	.
CCC(C)(C)NC(=O)C(c1cccc(OC)c1)N(C(=O)c1ccn[nH]1)c1cccc(OC)c1 (stereo not drawn)	1.6	-16	-60	1.2	27	0.7	.
CCS(=O)(=O)Nc1cc2c3c(c1)CCC(=O)N3CCC2	0.63	2	37*	0.98	.	.	10
O=C(CNC(=S)N(CCCN1CCOCC1)Cc1cccs1)NC1CC1	1.2	17	-20	0.83	5	1	.
O=C1C=C(c2ccccc2C(F)(F)F)C[C@@H](c2ccc3c(c2)OCO3)C1	0.95	3	5	0.97	.	.	.
CCOc1cc(/C=C2/SC(=S)N(Cc3ccccc3)C2=O)ccc1O	1.1	28	-10	0.72	.	.	.
CCCCn1c(N)c(N(CC)C(=O)c2cc(S(=O)(=O)N3CCCCCC3)ccc2OC)c(=O)[nH]c1=O	0.97	5	3	0.95	.	.	.
CCN(CC)CCN1C(=O)C(=O)/C(=C(/O)c2ccc(S(=O)(=O)N3CCOCC3)cc2)C1c1ccc(C(C)C)cc1 (stereo not drawn)	0.86	8	14	0.92	.	.	.
CCc1cc(=O)[nH]c(-n2[nH]c(-c3ccccc3)cc2=O)n1	1.9	31	-94	0.69	-42	1.4	.
CCOC(=O)c1nn(-c2ccccc2C)c(=O)cc1OCC(=O)N1CCN(c2ccccc2)CC1	1.1	4	-12	0.96	.	.	.
Cc1nnc(NC(=O)CSc2n[nH]c(-c3ccccc3C)n2)s1	0.59	5	41*	0.95	.	.	-21
